# Assay results published in ChEMBL document CHEMBL4007469, “Design and synthesis of dalbergin analogues and evaluation of anti-osteoporotic activity” (Bioorg Med Chem Lett, 2017).
# Calls of active or inactive are those of the source. No cut-off for these calls is given here.
# Experiments:
# Mus musculus [1] = assay: In vivo induction of osteogenesis in Balb/c mouse assessed as increase in Runx2 mRNA level in calvaria at 1 mg/kg/day, sc over calvarial surface for 5 consecutive days by RT-PCR method relative to control; format: functional
# How it was run: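 Three-week-old Balb/c mice (3 per group) injected subcutaneously over the calvarial surface daily for 5 consecutive days at 0.1, 0.5, 1 and 5 mg/kg/day. Calvaria fixed in 4% formaldehyde, paraffin-embedded, H&E-stained; tetracycline and calcein (20 mg/kg each, ip) given for MAR/BFR histomorphometry; calvarial mRNA by RT-PCR. Mean ± SE, three independent experiments, versus untreated.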
# Mus musculus [2] = assay: Anti-osteoporotic activity in ovariectomized postmenopausal Balb/c mouse model assessed as induction of femur bone marrow cell differentiation by measuring increase in ALP activity at 1 mg/kg, po qd via gavage for 6 weeks relative to control; format: functional
# How it was run: (§1)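 Ovariectomized 8-week-old female Balb/c mice given 1.0 mg/kg/day orally by gavage for 6 weeks; bone marrow cells then cultured ex vivo. ALP activity read at 405 nm; mineralized nodules stained with Alizarin Red at day 21 of culture. Mean ± SE versus OVx group.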
# [3] = Induction of osteoblast differentiation in mouse calvarial cells assessed as compound concentration required for maximum increase in ALP activity using PNPP as substrate after 48 hrs; format: functional, Calvarial cell
# Calvarial cell = assay: Induction of mineralization in mouse calvarial cells assessed as calcium nodule formation at Emax incubated for 12 days by alizarin red-S staining based spectrophotometric method; format: functional
# How it was run: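 Primary mouse calvarial osteoblasts treated with or without compound for 12 days, fixed in 4% formaldehyde, stained with alizarin red-S, and the stain extracted and quantified by the acetic acid method.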
# [4] = Induction of osteoblast differentiation in mouse calvarial cells assessed as increase in RunX2 mRNA expression at 1 pM after 24 hrs by qRT-PCR method relative to control; format: functional, Calvarial cell
# How it was run: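 Mouse calvarial osteoblasts exposed to 1 pM for 24 h; BMP2, RunX2 and COL1 mRNA by quantitative PCR with GAPDH as internal control. Mean ± SE of three independent experiments versus untreated cells.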
# Mus musculus [5] = assay: Anti-osteoporotic activity in ovariectomized postmenopausal Balb/c mouse model assessed as trabecular bone formation by measuring increase in bone volume fraction at 1 mg/kg, po qd via gavage for 6 weeks by micro CT-scan analysis relative to control; format: functional
# How it was run: (§2)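 Female Balb/c mice, 8 weeks old, ovariectomized, 6 weeks osteopenia development, then 1.0 mg/kg/day or gum acacia vehicle by oral gavage once daily for 6 weeks (sham, OVx and treated groups). Bones collected after sacrifice for micro-CT of trabecular microarchitecture (BV/TV, Tb.N, Tb.Th, Tb.Sp, SMI) and biomechanical testing of femur and vertebrae (energy, stiffness); mean ± SE versus OVx.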
# Mus musculus [6] = assay: Anti-osteoporotic activity in ovariectomized postmenopausal Balb/c mouse model assessed as improvement in micro-artchitectural parameter in tibia by measuring trabecular number at 1 mg/kg, po qd via gavage for 6 weeks by micro CT-scan analysis (reference value: 1.49 +/- 0.25 /millimeter); format: functional; how it was run: as §2
# Mus musculus [7] = assay: Anti-osteoporotic activity in ovariectomized postmenopausal Balb/c mouse model assessed as improvement in micro-artchitectural parameter in tibia by measuring structural model index at 1 mg/kg, po qd via gavage for 6 weeks by micro CT-scan analysis (reference value: 2.32 +/- 0.08); format: functional; how it was run: as §2
# Mus musculus [8] = assay: Anti-osteoporotic activity in ovariectomized postmenopausal Balb/c mouse model assessed as improvement in micro-artchitectural parameter in vertebrae by measuring trabecular number at 1 mg/kg, po qd via gavage for 6 weeks by micro CT-scan analysis (reference value: 2.24 +/- 0.16 /millimeter); format: functional; how it was run: as §2
# Mus musculus [9] = assay: Anti-osteoporotic activity in ovariectomized postmenopausal Balb/c mouse model assessed as improvement in micro-artchitectural parameter in vertebrae by measuring trabecular thickness at 1 mg/kg, po qd via gavage for 6 weeks by micro CT-scan analysis (reference value: 0.047 +/- 0.001 millimeter); format: functional; how it was run: as §2
# Mus musculus [10] = assay: Anti-osteoporotic activity in ovariectomized postmenopausal Balb/c mouse model assessed as induction of femur bone marrow cell mineralization at 1 mg/kg, po qd via gavage for 6 weeks measured on day 21 post dose by alizarin red-S staining based assay relative to control; format: functional; how it was run: as §1
# Mus musculus [11] = assay: Anti-osteoporotic activity in ovariectomized postmenopausal Balb/c mouse model assessed as increase in ALP gene expression in femur bone at 1 mg/kg, po qd via gavage for 6 weeks by RT-PCR method; format: functional, organism-based
# How it was run: (§3)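 Eight-week-old female Balb/c mice, ovariectomized and left 6 weeks for osteopenia to develop; groups sham+vehicle, OVx+vehicle, OVx+1.0 mg/kg/day, dosed once daily by oral gavage for 6 weeks in gum acacia/distilled water vehicle. Mice kept at 21°C, 12 h light/dark, chow and water ad libitum. Femoral bone mRNA or serum measured after sacrifice; mean ± SE versus OVx group.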
# Mus musculus [12] = assay: Anti-osteoporotic activity in ovariectomized postmenopausal Balb/c mouse model assessed as vertebrae compressive strength by measuring stiffness at 1 mg/kg, po qd via gavage for 6 weeks by micro CT-scan analysis (reference value: 345.7 +/- 5.08 N/mm); format: functional; how it was run: as §2
# Mus musculus [13] = assay: Anti-osteoporotic activity in ovariectomized postmenopausal Balb/c mouse model assessed as mineral apposition rate at 1 mg/kg, po qd via gavage for 6 weeks by fluorochromes tetracycline and calcein labeling based histomorphometric analysis (reference value: 0.099 +/- 0.01 umeter/day); format: functional
# Mus musculus [14] = assay: Estrogenic effect in uterine of ovariectomized postmenopausal Balb/c mouse model assessed as luminal area at 1 mg/kg, po qd via gavage for 6 weeks (reference value: 57.5 +/- 1.19 um2); format: ADME, organism-based; details: in vivo, 1008 h
# Mus musculus [15] = assay: Anti-osteoporotic activity in ovariectomized postmenopausal Balb/c mouse model assessed as increase in OPG gene expression in femur bone at 1 mg/kg, po qd via gavage for 6 weeks by RT-PCR method; format: functional, organism-based; how it was run: as §3
# Mus musculus [16] = assay: Anti-osteoporotic activity in ovariectomized postmenopausal Balb/c mouse model assessed as increase in COL1 gene expression in femur bone at 1 mg/kg, po qd via gavage for 6 weeks by RT-PCR method; format: functional, organism-based; how it was run: as §3
# Mus musculus [17] = assay: Anti-osteoporotic activity in ovariectomized postmenopausal Balb/c mouse model assessed as decrease in RANK mRNA expression at 1 mg/kg, po qd via gavage for 6 weeks by RT-PCR method; format: functional, organism-based; how it was run: as §3
# Mus musculus [18] = assay: Anti-osteoporotic activity in ovariectomized postmenopausal Balb/c mouse model assessed as decrease in RANKL mRNA expression at 1 mg/kg, po qd via gavage for 6 weeks by RT-PCR method; format: functional, organism-based; how it was run: as §3
# Mus musculus [19] = assay: Osteogenic activity in Balb/c mouse drill-hole fracture model assessed as increase in BMP4 mRNA level at 1 mg/kg, po qd via gavage for 21 days by RT-PCR method
# Mus musculus [20] = assay: Osteogenic activity in Balb/c mouse drill-hole fracture model assessed as increase in aggrecan mRNA level at 1 mg/kg, po qd via gavage for 21 days by RT-PCR method
# Mus musculus [21] = assay: Osteogenic activity in Balb/c mouse drill-hole fracture model assessed as increase in COL1 mRNA level at 1 mg/kg, po qd via gavage for 21 days by RT-PCR method relative to control
smiles,measurement,setting,value
COc1cc2oc(=O)cc(-c3ccccc3)c2cc1OCCCCCN1CCN(C)CC1,fold change (FC),Mus musculus [1],4
same,fold change (FC),Mus musculus [2],2
same,Concentration giving maximal ALP increase,[3],1 pM
same,Activity,Calvarial cell,Active
same,fold change (FC),[4],2
same,fold change (FC),Mus musculus [5],1.5
same,Activity,Mus musculus [6],2.7 /millimeter
same,Activity_index,Mus musculus [7],1.84
same,Activity,Mus musculus [8],4.63 /millimeter
same,Activity,Mus musculus [9],0.0522 mm
same,Activity,Mus musculus [10],50%
same,Activity,Mus musculus [11],Active
same,Activity,Mus musculus [12],381.35 N/mm
same,Activity,Mus musculus [13],0.177 micrometer/day
same,Activity,Mus musculus [14],75.75 um2
same,Activity,Mus musculus [15],Active
same,Activity,Mus musculus [16],Active
same,Activity,Mus musculus [17],Active
same,Activity,Mus musculus [18],Active
same,Activity,Mus musculus [19],Active
same,Activity,Mus musculus [20],Active
same,fold change (FC),Mus musculus [21],6
